Bioassay records deposited in PubChem by Broad Institute.
Shown are actives, neighbours in structure and some others; about 3.1% of the full set was active somewhere.
CFTR F508del cor – F508del CFTR correction, initial screen, CFBE line, single point | CFBE cells, YFP halide quenching; stimulated with forskolin plus potentiator P3; % fluorescence drop versus neutral controls | activity (quench increase), % at 7.58 µM | 350,000 tested, 0.36% active | AID 720511, 2013;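 active = mean added fluorescence quench of at least 8% versus neutral control, with both replicates also reaching 8%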;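 note: cells transiently co-express mutant CFTR-F508del with the halide-sensitive YFP; corrector assay measuring rescue of mutant channel to the surface after 24 h compound exposure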
rRNA inh HTS – reduced GFP signal of wild-type E. coli, primary screen, bacterial rRNA inhibitor project, GFP/RFP fluorescence, OD600, single point; E. coli WT GFP vs humanized-ribosome RFP mutants, 24 h; hits give low values; DMSO median 0, no signal -100; GFP signal change (wild-type ribosome), % (no concentration beside the values); 350,000 tested, 1.6% active; AID 720706, 2013;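 active = significant combined selectivity score with lowered wild-type GFP, culture density cut under 30%, mutant RFP and density less affected; inactive = any of these conditions unmet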
S100A4 MyoIIA – inhibitors of S100A4-myosin IIA peptide binding, primary screen, biochemical, fluorescence polarization, TAMRA-MyoIIA peptide | inhibition, % at 10.7 µM | 360,000 tested, 0.14% active | AID 652163, 2013;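 active = mean inhibition of at least 70% across replicates, with every replicate also reaching that level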
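Assay system: human S100A4 monomer with TAMRA-labelled myosin IIA peptide / Buffer or medium: Calcium-containing HEPES buffer, pH 7.2 / Reagent: TAMRA-labelled myosin IIA heavy-chain peptide probe, 5 nM / Compound: one dose per compound / Timing: polarization read 5 min after assay mix addition, stable 5–60 min / Benchmarks: neutral control DMSO, positive control TFP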
SIRT5 inh – SIRT5 desuccinylase inhibitors, primary screen, biochemical, fluorescence imaging, single point, set 5; 330,000 tested, 1.1% active; inhibition, % at 15 µM; Purified SirT5, succinyl-peptide AMC, trypsin-coupled fluorescence; NAD-dependent protein deacylase sirtuin-5, mitochondrial (Homo sapiens), Q9NXA8; in the data active = inhibition above about 15%
ERAP1 HTS inh – human ERAP1 aminopeptidase inhibitors, primary screen, biochemical, single point, plate reader; Endoplasmic reticulum aminopeptidase 1 (Homo sapiens), Q9NZ08; 340,000 tested, 0.15% active; recombinant ERAP1, Leu-AMC fluorescence, 60 min; inhibition, % at 10.7 µM;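 active = mean replicate inhibition of at least 30%, or all replicates individually reaching that 30% level; inactive = mean below 30% and not every replicate reaching it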;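 note: 0% = neutral control wells and 100% = L-leucinethiol positive control wells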
Target sequence (Q9NZ08 whole entry, looked up): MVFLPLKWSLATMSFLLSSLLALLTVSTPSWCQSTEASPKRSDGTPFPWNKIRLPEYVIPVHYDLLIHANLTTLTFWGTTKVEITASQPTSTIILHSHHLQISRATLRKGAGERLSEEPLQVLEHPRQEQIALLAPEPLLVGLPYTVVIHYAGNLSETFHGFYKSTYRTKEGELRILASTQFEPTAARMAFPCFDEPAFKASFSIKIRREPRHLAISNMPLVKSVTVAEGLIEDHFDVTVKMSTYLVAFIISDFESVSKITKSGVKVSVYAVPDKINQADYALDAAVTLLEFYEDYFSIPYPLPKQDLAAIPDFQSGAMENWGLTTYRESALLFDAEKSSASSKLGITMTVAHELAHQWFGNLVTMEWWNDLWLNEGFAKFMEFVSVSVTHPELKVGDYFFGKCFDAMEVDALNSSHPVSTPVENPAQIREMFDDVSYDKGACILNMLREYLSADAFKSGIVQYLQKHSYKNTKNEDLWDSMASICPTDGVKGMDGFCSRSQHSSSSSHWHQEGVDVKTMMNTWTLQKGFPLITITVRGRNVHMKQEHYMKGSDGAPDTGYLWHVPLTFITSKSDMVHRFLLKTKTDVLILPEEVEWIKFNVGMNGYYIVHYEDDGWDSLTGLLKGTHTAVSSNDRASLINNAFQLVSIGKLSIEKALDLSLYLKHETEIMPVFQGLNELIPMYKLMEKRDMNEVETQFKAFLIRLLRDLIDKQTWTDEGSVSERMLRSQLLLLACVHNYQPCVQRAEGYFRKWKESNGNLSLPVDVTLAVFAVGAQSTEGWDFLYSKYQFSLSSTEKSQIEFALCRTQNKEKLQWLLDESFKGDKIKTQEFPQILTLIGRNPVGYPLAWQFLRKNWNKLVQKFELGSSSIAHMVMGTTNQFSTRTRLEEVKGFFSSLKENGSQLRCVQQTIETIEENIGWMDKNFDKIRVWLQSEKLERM
* hit, by the source's call; x = no result shown.

SMILES | CFTR F508del cor | rRNA inh HTS | S100A4 MyoIIA | SIRT5 inh | ERAP1 HTS inh
Cc1ccc(S(=O)(=O)/N=C(/Nc2ccccc2C)c2ccccc2)cc1 | 0 | -23* | 0 | -3 | -2
Cc1ccc(CN2C(=O)CCC2(C)c2nnnn2-c2c(C)cccc2C)cc1 (stereo not given) | 1 | -33 | -9 | 16* | -7
Cc1ccc(S(=O)(=O)Nc2ccc3c(c2)C(=O)N([C@@H](C)CO)C[C@@H](C)[C@@H](CN(C)C(=O)c2ccccc2)OCCCC[C@H](C)O3)cc1 | 0 | 0 | -12 | 2 | 1
COc1cccc(NC(=O)N2CC(=O)N3[C@H](C2)[C@@H](c2ccc(C#CC4CCCCC4)cc2)[C@@H]3CO)c1 | 2 | 5 | -7 | x | x
O=C(O)CCc1ccc(S(=O)(=O)Nc2ccc(OCc3ccccc3)cc2)cc1 | 2 | -5 | -18 | 9 | 1
C[C@@H]1CN([C@@H](C)CO)C(=O)Cc2cc(NC(=O)Cn3cnnn3)ccc2O[C@H]1CN(C)CC1CCCCC1 | 1 | 1 | -1 | 11 | 0
COc1cccc(S(=O)(=O)N(C)C[C@@H]2Oc3ncc(C#CC(C)(C)O)cc3C(=O)N([C@H](C)CO)C[C@@H]2C)c1 | 1 | -6 | 5 | -18 | -3
CSc1cccc(NC(=S)N2CCC(c3ccccc3)C2)c1 (stereo not given) | x | -25* | -6 | -4 | 1
CO[C@H]1CN(C)C(=O)c2cc(NC(=O)C3CCOCC3)ccc2OC[C@@H](C)N(Cc2cccnc2)C[C@H]1C | -1 | 4 | 3 | 1 | x
CCCN1C[C@H](C)[C@@H](OC)CN(C)C(=O)c2cc(NC(=O)c3ccccc3)ccc2OC[C@@H]1C | -2 | -1 | 2 | 9 | 1
CCCOc1ccc(C(=O)NNC(=S)NC(=O)c2ccco2)cc1 | 4 | -48* | 0 | 0 | 2
N#CCC1(O)C(=O)N(Cc2ccccc2)c2ccccc21 (stereo not given) | -2 | 4 | -2 | 22* | 0
Cc1[nH]c2ccccc2c1C(C[N+](=O)[O-])c1cccc(O)c1 (stereo not given) | -1 | -33* | -2 | -2 | 1
COc1ccc(N2CCN(C(=O)c3ccccc3Br)CC2)c([N+](=O)[O-])c1 | 2 | -17 | -6 | -1 | 2
Cc1cc(C)c(COCc2cc(/C=N/O)c(C)cc2C)cc1/C=N/O | 0 | -36* | -5 | -5 | -5
O=C(CCN1CCCCC1)N1CCc2c([nH]c3ccccc23)C1c1cccnc1 (stereo not given) | 8.9* | 29 | 2 | 2 | 0
O=C(Nc1ccc(C(F)(F)F)cc1)N[C@H]1C=C[C@H](CC(=O)N2CCCCC2)O[C@@H]1CO | 1 | 4 | 4 | -2 | 0
CC(C)(C)c1ccc(C(=O)c2cn[nH]c2-c2ccccc2O)cc1 | 2 | -22* | -7 | -1 | 1
COc1ccc(NC(=O)Nc2ccc3c(c2)C(=O)N([C@H](C)CO)C[C@H](C)[C@@H](CN(C)Cc2ccc(C(F)(F)F)cc2)OCCCC[C@H](C)O3)cc1 | -2 | -1 | -29 | 7 | -4
Cc1noc(C)c1NC(=O)Nc1ccc2c(c1)C(=O)N([C@@H](C)CO)C[C@@H](C)[C@H](CN(C)S(C)(=O)=O)OCCCC[C@@H](C)O2 | -2 | 3 | -11 | x | 0
NC(=S)NN=Cc1nccc2ccccc12 | 9.7* | 0 | -1 | 1 | 1
NC(=O)COc1ccc(Nc2nnc(-c3ccc(O)cc3)c3ccccc23)cc1 | 0 | -25* | 6 | -1 | x
N#Cc1ccc(-c2nc3ccc(Br)cn3c2Cc2ccccc2C(F)(F)F)cc1 | 0 | -8 | 1 | -3 | 7
Cc1ccc(S(=O)(=O)N2C[C@@H]3N[C@H](C2)[C@@H]3c2ccc(-c3cccc(C)c3)cc2)cc1 | 0 | -8 | x | x | x
C[C@@H]1CN([C@@H](C)CO)C(=O)c2cc(NC(=O)Cc3cn(C)c4ccccc34)ccc2O[C@H]1CN(C)Cc1ccc(C(=O)Nc2ccccc2N)cc1 | -1 | 0 | -45 | 17* | -2
SMILES | CFTR F508del cor | rRNA inh HTS | S100A4 MyoIIA | SIRT5 inh | ERAP1 HTS inh
O=C(Nc1ccc2c(c1)[C@@H]1C[C@H](CC(=O)N3CCCCC3)O[C@H](CO)[C@@H]1O2)NC1CCCC1 | 0 | 4 | -11 | 3 | -2
O=C(Nc1csc([N+](=O)[O-])c1)Nc1c(Cl)cccc1Cl | -5 | -32* | 1 | 1 | x
COc1ccc(S(=O)(=O)CC(=O)c2cc3cc(Br)ccc3oc2=O)cc1 | 1 | -22* | -3 | 5 | -3
O=C(c1ccccc1)c1ccc(Cn2cc(CCCO)nn2)cc1 | 1 | -3 | -7 | -2 | -3
CO[C@H]1CN(C)C(=O)c2cc(NC(=O)c3ccccc3F)ccc2OC[C@H](C)N(C)C[C@H]1C | -1 | -3 | 1 | -15 | 0
O=C(NCCS(=O)(=O)NCCCc1ccccc1)c1ccccc1 | -1 | -5 | 94* | -1 | 1
